Experimental data from ChEMBL document CHEMBL1177799 (Bioorg Med Chem Lett, 2010).

What was measured:
Adenosine receptor A2b [1] = biological target: T1, Adenosine receptor A2b (Homo sapiens, UniProt P29275); assay: Antagonist activity at human adenosine A2B receptor expressed in CHO cells assessed as inhibition of adenosine-induced cAMP production; type: functional, cell-based
T1 sequence (P29275 whole entry): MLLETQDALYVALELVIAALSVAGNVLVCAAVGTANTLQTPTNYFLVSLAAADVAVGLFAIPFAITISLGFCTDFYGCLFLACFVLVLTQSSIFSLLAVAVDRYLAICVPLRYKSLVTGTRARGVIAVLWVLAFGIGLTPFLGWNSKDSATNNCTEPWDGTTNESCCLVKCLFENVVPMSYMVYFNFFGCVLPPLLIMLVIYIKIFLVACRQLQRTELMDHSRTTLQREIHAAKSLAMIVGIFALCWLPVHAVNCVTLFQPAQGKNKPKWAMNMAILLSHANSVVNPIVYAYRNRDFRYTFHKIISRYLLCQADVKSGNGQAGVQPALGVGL
How it was run: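 CHO cells stably transfected with human A2B receptor, grown overnight as monolayer (7500 cells/well), washed with Krebs buffer, then exposed to compounds in Krebs buffer (final DMSO 1.1%) for 20–25 min. Wells emptied, cells lysed and cAMP measured with an enzyme-fragment complementation cAMP kit for adherent cells.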

Adenosine receptor A1 = biological target: T2, Adenosine receptor A1 (Homo sapiens, UniProt P30542); assay: Displacement of [3H]-DPCPX from human adenosine A1 receptor expressed in CHO-K1 cells after 1 hr by scintillation counting; type: cell-based
T2 sequence (P30542 whole entry): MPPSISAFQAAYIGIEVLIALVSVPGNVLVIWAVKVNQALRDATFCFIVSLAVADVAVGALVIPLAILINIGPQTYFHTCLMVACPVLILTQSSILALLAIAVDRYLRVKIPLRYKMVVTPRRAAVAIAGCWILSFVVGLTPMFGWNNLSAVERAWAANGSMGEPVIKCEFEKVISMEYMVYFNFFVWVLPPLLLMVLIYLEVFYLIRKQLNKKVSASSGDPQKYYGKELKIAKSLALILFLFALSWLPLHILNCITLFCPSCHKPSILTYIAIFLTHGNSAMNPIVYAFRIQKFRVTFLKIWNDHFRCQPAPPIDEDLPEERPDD
How it was run: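 Commercial human A1 membranes (10 µg/well) in HEPES 50 mM, NaCl 100 mM, MgCl2 1 mM buffer; competition against [3H]-DPCPX (4.8 nM final), 1 h at room temperature with orbital shaking. Filtration harvest on polyethyleneimine-treated (0.5%) glass-fibre plates, air-dried, scintillation counting.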

Adenosine receptor A2a = Adenosine receptor A2a (Homo sapiens, UniProt P29274); assay: Displacement of [3H]-ZM241385 from human adenosine A2A receptor expressed in CHO-K1 cells after 1 hr by scintillation counting; type: cell-based
Adenosine receptor A2b [2] = biological target: T1, Adenosine receptor A2b; assay: Displacement of [3H]ZM241385 from human adenosine A2B receptor expressed in CHO cells after 1 hr by scintillation counting; type: cell-based
How it was run: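 Whole CHO cells expressing human A2B receptor, harvested mechanically from 80% confluent flasks, frozen, then resuspended in assay buffer on assay day. Competition against [3H]ZM241385 (30 nM final), 1 h at room temperature with shaking. Harvest on 0.5% polyethyleneimine-treated filter plates, air-dried, scintillation counting.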

Chain of Adenosine receptor A2a (P29274 whole entry): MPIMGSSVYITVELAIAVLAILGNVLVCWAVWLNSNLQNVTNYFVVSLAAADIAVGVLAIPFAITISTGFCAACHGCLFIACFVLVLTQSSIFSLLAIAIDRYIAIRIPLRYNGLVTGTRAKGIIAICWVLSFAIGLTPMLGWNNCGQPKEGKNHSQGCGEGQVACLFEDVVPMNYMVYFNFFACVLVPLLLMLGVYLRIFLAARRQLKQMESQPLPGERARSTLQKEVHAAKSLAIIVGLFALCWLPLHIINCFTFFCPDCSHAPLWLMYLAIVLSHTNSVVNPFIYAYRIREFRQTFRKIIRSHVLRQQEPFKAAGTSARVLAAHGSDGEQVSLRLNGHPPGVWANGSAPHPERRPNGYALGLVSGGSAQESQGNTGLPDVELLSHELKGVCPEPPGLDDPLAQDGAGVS

Row | SMILES | IC50 (Adenosine receptor A2b [1]) [nM] | Ki (Adenosine receptor A1) [nM] | Ki (Adenosine receptor A2a) [nM] | Ki (Adenosine receptor A2b [2]) [nM]
1 | CCN(C(C)=O)c1ccc(OC)c2nc(NC(=O)c3cnn(Cc4cccc(C(F)(F)F)c4)c3)sc12 | 6 | 6 | 3 | 4
2 | CCN(C(C)=O)c1ccc(OC)c2nc(NC(=O)c3cnn(Cc4cccc(F)c4)c3)sc12 | 12 | 9 | 3 | 6
3 | CCN(C(C)=O)c1ccc(OC)c2nc(NC(=O)c3ccc(C(=O)N4CCCC4)cc3)sc12 | 16 | 50 | 68 | 
4 | CCN(C(C)=O)c1ccc(OC)c2nc(NC(=O)c3ccc(-n4cnnn4)cc3)sc12 | 28 | 130 | 80 | 23
5 | COc1ccc(N(CCCO)C(C)=O)c2sc(NC(=O)c3ccc(F)cc3)nc12 | 42 | 100 | 29 | 
6 | COC(=O)CN(C(C)=O)c1ccc(OC)c2nc(NC(=O)c3ccc(F)cc3)sc12 | 8 | 23 | 5 | 
7 | COCCN(C(C)=O)c1ccc(OC)c2nc(NC(=O)c3ccc(F)cc3)sc12 | 33 | 110 | 38 | 
8 | COc1ccc(N(CC(C)C)C(C)=O)c2sc(NC(=O)c3ccc(F)cc3)nc12 | 23 | 37 | 3 | 
9 | CCN(C(C)=O)c1ccc(OC)c2nc(NC(=O)c3ccc(F)cc3)sc12 | 12 | 66 | 22 | 13
10 | COc1ccc(N(C)C(C)=O)c2sc(NC(=O)c3ccc(F)cc3)nc12 | 15 | 66 | 39 | 22
11 | COc1ccc(N(CCO)C(C)=O)c2sc(NC(=O)c3ccc(F)cc3)nc12 | 77 | 450 | 98 | 
12 | COc1ccc(N(C(C)=O)C(F)F)c2sc(NC(=O)c3ccc(F)cc3)nc12 | 230 | 30 | 61 | 
13 | COc1ccc(N(CC(F)(F)F)C(C)=O)c2sc(NC(=O)c3ccc(F)cc3)nc12 | 40 | 42 | 35 | 
14 | COc1ccc(N(C(C)=O)C(C)C)c2sc(NC(=O)c3ccc(F)cc3)nc12 | 19 |  |  | 
15 | CCN(C(C)=O)c1ccc(OC)c2nc(NC(=O)c3ccc(C(=O)OC)cc3)sc12 | 35 | 185 | 170 | 15
16 | CCN(C(C)=O)c1ccc(OC)c2nc(NC(=O)c3ccc(-n4ccnc4)cc3)sc12 | 19 | 150 | 77 | 8
17 | CCN(C(C)=O)c1ccc(OC)c2nc(NC(=O)c3ccc(CN4CCCC4=O)cc3)sc12 | 28 | 400 | 27 | 14
18 | CCN(C(C)=O)c1ccc(OC)c2nc(NC(=O)c3ccc(CN(C)S(C)(=O)=O)cc3)sc12 | 19 | 410 | 71 | 4
19 | CCN(C(C)=O)c1ccc(OC)c2nc(NC(=O)c3ccc(C(=O)N(C)CCOC)cc3)sc12 | 13 | 180 | 26 | 13
